We go through 22 compounds from ChEMBL document CHEMBL1127309, “A novel and useful descriptor for hydrophobicity, partition coefficient micellar-water, and its application to a QSAR study of antiplatelet agents” (J Med Chem, 1994).

Data set [1] in a line: Retention time at 35 mM. The format is ADME. The settings on record: 35000 µM. The method in brief:
(§1)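 Reversed-phase HPLC on a C8 column (4.6 × 100 mm, 10 µm) at room temperature (22-25 °C). The mobile phase was Brij35 micelle solution in 10 mM phosphate buffer, pH 4.01, run separately at 25, 30, 35 and 40 mM Brij35. NaNO₃ served as the dead-time marker.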

In data set [2] the test system is Rattus norvegicus. The experiment in a line: Tested for antiplatelet activity in rat by conversion of the original antiplatelet activity data (%) to antiplatelet activity values at 10 umol/kg. It counts as functional.
A short description of data set [3]: Retention time at 40 mM. Conditions: 40000 µM. It counts as ADME. The method in brief:
as §1

Data set [4] deals with Rattus norvegicus. The experiment in a line: Tested for inhibitory activity on rat platelet aggregation induced by collagen measured after 1 hr of oral administration of compound (10 mg/kg) in rat. It counts as functional.
Data set [5] can be described thus: Retention time at 30 mM. The settings on record: 30000 µM. The format is ADME. The method in brief: as §1
Data set [6] can be described thus: Retention time at 25 mM. The format is ADME. The settings on record: 25000 µM. The procedure, abridged: as §1
Data set [7] deals with Rattus norvegicus. The experiment in a line: Tested for inhibitory activity on rat platelet aggregation induced by collagen ex vivo measured after 1 hr of oral administration of compound (10 mg/kg) in rat. It counts as functional.

The term Inhibition denotes how much of the control response was suppressed. Low values mean a response near the control, high ones a response far below the control. For `COc1cc2c(cc1-c1nc(C)c(-c3cccnc3)[nH]1)nc(O)n2C`, the Retention time in data set [1] worked out at 1.345 min; in data set [3] it was 1.331 min; in data set [5], 1.362 min; in data set [6], 1.375 min. For the same compound, the “Log APA” value with Rattus norvegicus [2] is recorded as 0.57. In the data set with Rattus norvegicus [4], this compound had an Inhibition of 11%.

Regarding `COc1c(-c2nc(C)c(-c3cccnc3)[nH]2)cc2nc(O)[nH]c2c1Cl`, the Retention time is 1.296 min in data set [1], 1.289 min in data set [3], 1.301 min in data set [5] and 1.32 min in data set [6]. For the same compound, the “Log APA” value with Rattus norvegicus [2] is reported as 0.79. The Inhibition in the data set on Rattus norvegicus [4] amounted to 17%.

Regarding `COc1c(-c2nc(C)c(-c3cccnc3)[nH]2)ccc2[nH]c(C)nc12`, the Retention time in data set [1] is 2.56 min; in data set [3] it was 2.43 min; in data set [5] it was 2.7 min; in data set [6], 2.79 min. Further, in the data set with Rattus norvegicus [2], the “Log APA” value was 0.72. The compound also registered an Inhibition with Rattus norvegicus [4] of 16%.

Take `COc1c(-c2nc(C)c(-c3cccnc3)[nH]2)cc2nc(C)[nH]c2c1Cl`: the Retention time in data set [1] was 4.05 min; in data set [3] it was 3.79 min; in data set [5], 4.36 min; in data set [6] it was 4.69 min. Also, the “Log APA” value with Rattus norvegicus [2] is 1.4. Moreover, the Inhibition in the data set with Rattus norvegicus [4] is 63%.

As to `COc1cc(OC)c(-c2nc(C)c(-c3cccnc3)[nH]2)cc1NC(C)=O`, the Retention time was 2.5 min in data set [1], 2.41 min in data set [3], 2.6 min in data set [5] and 2.75 min in data set [6]. For the same compound, the “Log APA” value with Rattus norvegicus [2] worked out at 0.93. In the data set with Rattus norvegicus [4], this compound had an Inhibition of 24%.

Consider `Cc1nc2cc(Cl)c(-c3nc(C)c(-c4cccnc4)[nH]3)cc2[nH]1`, for which the Retention time was 3.19 min in data set [1], 3 min in data set [3], 3.41 min in data set [5] and 3.56 min in data set [6]. In the data set with Rattus norvegicus [2], the “Log APA” value stood at 0.68. The Inhibition in the data set with Rattus norvegicus [4] was determined as 15%.

On to `COc1ccccc1-c1nc(C)c(-c2cccnc2)[nH]1`, for which the Retention time turned out to be 3.97 min in data set [1], 3.76 min in data set [3], 4.21 min in data set [5] and 4.59 min in data set [6]. Besides, in the data set on Rattus norvegicus [2], the “Log APA” value came to 1.1. Also, in the data set on Rattus norvegicus [4], the Inhibition was 49%.

As to `COc1cc(NC(C)=O)c([N+](=O)[O-])cc1-c1nc(C)c(-c2cccnc2)[nH]1`, the Retention time turned out to be 8.08 min in data set [1], 7.33 min in data set [3], 9.08 min in data set [5] and 10.35 min in data set [6]. Also, the “Log APA” value in the data set with Rattus norvegicus [2] is 1.5. In the data set with Rattus norvegicus [4], this compound returned an Inhibition of 86%.

`CSc1ccccc1-c1nc(C)c(-c2cccnc2)[nH]1`: the Retention time turned out to be 6.46 min in data set [1], 6 min in data set [3], 7.01 min in data set [5] and 7.65 min in data set [6]. Moreover, the “Log APA” value in the data set on Rattus norvegicus [2] stood at 0.95. Also, in the data set with Rattus norvegicus [4], the Inhibition came out at 32%.

On to `Cc1[nH]c(-c2ccccc2N)nc1-c1cccnc1`, for which the Retention time is on record as 3.21 min in data set [1], 3.07 min in data set [3], 3.37 min in data set [5] and 3.58 min in data set [6]. In addition, the “Log APA” value with Rattus norvegicus [2] is 0.8. Further, in the data set on Rattus norvegicus [4], the Inhibition came to 25%.

As for `COc1c(-c2nc(C)c(-c3cccnc3)[nH]2)cc(Cl)c2[nH]c(CCC(=O)O)nc12`, the Retention time in data set [1] is 3.27 min; in data set [3] it was 3.1 min; in data set [5], 3.47 min; in data set [6], 3.68 min. In the data set with Rattus norvegicus [2], the “Log APA” value was 0.4. In addition, the Inhibition with Rattus norvegicus [4] amounted to 6%.

Consider `CNC(=O)Nc1ccccc1-c1nc(C)c(-c2cccnc2)[nH]1`, for which the Retention time in data set [1] was 5.35 min; in data set [3], 5 min; in data set [5], 5.78 min; in data set [6], 6.34 min. The “Log APA” value in the data set on Rattus norvegicus [2] was 1.1. The compound further registered an Inhibition in the data set on Rattus norvegicus [4] of 46%.

Take `Cc1[nH]c(-c2ccccc2Cl)nc1-c1cccnc1`: the Retention time in data set [1] is recorded as 7.17 min; in data set [3], 6.64 min; in data set [5], 7.83 min; in data set [6] it was 8.63 min. In addition, the “Log APA” value with Rattus norvegicus [2] worked out at 0.38. This compound also showed an Inhibition with Rattus norvegicus [4] of 9%.

As to `Cc1nc2cc(-c3nc(C)c(-c4cccnc4)[nH]3)c(C)cc2[nH]1`, the Retention time is given as 1.28 min in data set [1], 1.271 min in data set [3], 1.294 min in data set [5] and 1.3 min in data set [6]. Moreover, the “Log APA” value in the data set with Rattus norvegicus [2] was determined as 0.74. Further, the Inhibition in the data set on Rattus norvegicus [4] was found to be 18%.

Regarding `Cc1[nH]c(-c2ccccc2F)nc1-c1cccnc1`, the Retention time in data set [1] is reported as 7.13 min; in data set [3] it was 6.57 min; in data set [5], 7.84 min; in data set [6] it was 8.75 min. Also, in the data set on Rattus norvegicus [2], the “Log APA” value turned out to be 1.4. Further, in the data set on Rattus norvegicus [4], the Inhibition came out at 98%.

Consider `Cc1ccccc1-c1nc(C)c(-c2cccnc2)[nH]1`, for which the Retention time in data set [1] is 4.64 min; in data set [3] it was 4.39 min; in data set [5], 4.92 min; in data set [6] it was 5.2 min. Also, the “Log APA” value in the data set with Rattus norvegicus [2] came out at 0.18. The compound further displayed an Inhibition in the data set with Rattus norvegicus [4] of 6%.

On to `COC(=O)Nc1ccccc1-c1nc(C)c(-c2cccnc2)[nH]1`, for which the Retention time in data set [1] amounted to 7.27 min; in data set [3], 6.7 min; in data set [5], 7.94 min; in data set [6] it was 8.79 min. The “Log APA” value with Rattus norvegicus [2] worked out at 1.4. The Inhibition in the data set with Rattus norvegicus [7] was 73%.

With `COc1cc(NC(C)=O)c(Cl)cc1-c1nc(C)c(-c2cccnc2)[nH]1`, the Retention time in data set [1] came to 6.32 min; in data set [3], 5.78 min; in data set [5] it was 7.01 min; in data set [6], 7.95 min. Moreover, the “Log APA” value with Rattus norvegicus [2] is 1.4. The compound also had an Inhibition in the data set with Rattus norvegicus [4] of 65%.

`COc1cc2[nH]c(C)nc2cc1-c1nc(C)c(-c2cccnc2)[nH]1`: the Retention time in data set [1] amounted to 2.06 min; in data set [3] it was 1.99 min; in data set [5], 2.16 min; in data set [6] it was 2.23 min. Also, in the data set with Rattus norvegicus [2], the “Log APA” value is 0.83. In addition, in the data set on Rattus norvegicus [4], the Inhibition is given as 21%.

As to `COc1c(-c2nc(C)c(-c3cccnc3)[nH]2)cc(Cl)c2[nH]c(C)nc12`, the Retention time in data set [1] stood at 7.24 min; in data set [3], 6.52 min; in data set [5], 8.14 min; in data set [6], 9.36 min. Also, the “Log APA” value in the data set on Rattus norvegicus [2] was determined as 1.3. For the same compound, the Inhibition with Rattus norvegicus [4] was found to be 51%.

Turning to `CCOC(=O)COc1ccccc1-c1nc(C)c(-c2cccnc2)[nH]1`, the Retention time in data set [1] amounted to 6.57 min; in data set [3], 6.18 min; in data set [5] it was 7.12 min; in data set [6], 9.21 min. Moreover, the “Log APA” value in the data set with Rattus norvegicus [2] was 0.6. The same compound came in with an Inhibition with Rattus norvegicus [4] of 12%.

Turning to `CCOc1ccccc1-c1nc(C)c(-c2cccnc2)[nH]1`, the Retention time is on record as 5.08 min in data set [1], 4.77 min in data set [3], 5.44 min in data set [5] and 6.01 min in data set [6]. Further, the “Log APA” value in the data set with Rattus norvegicus [2] was found to be 1.1. In the data set with Rattus norvegicus [4], this compound had an Inhibition of 45%.
